Measured values as given in PubChem BioAssay AID504775 (Broad Institute, 2011).
Among all 320,000 compounds or so, about 310 (0.097%) were called active. The sample holds actives, similar compounds and a random draw of the others, so the mix is not that of the screen.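 The calls were made as follows: active = mean replicate activation of at least 60% and every replicate at or above 60%; inconclusive = mean or all-replicate condition met, but not both; inactive = mean below 60% and not all replicates reaching 60%.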

Assay: activators of SR-BI mediated DiI-HDL uptake, primary screen, ldlA[mSR-BI] CHO cells, DiI fluorescence (AID 504775);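 also: 0% = median plate neutral-control signal and 100% = twice that signal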
Settings: 3 h, at 12.5 µM, stronger effect = higher value, 100 = double the neutral-control signal
How it was run: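 System: CHO ldlA[mSR-BI] cells / Medium: HEPES-buffered (25 mM, pH 7.4) F12 plus 0.5% BSA / Probe or stimulus: labelled HDL, 10 µg/mL / Doses: single compound concentration, delivered by pin transfer / Schedule: 3 h, 37 °C / Measured by: DiI fluorescence, bottom read / Measure: cell-associated DiI fluorescence as measure of HDL uptake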
For COc1cccc(/C=N/Nc2ccc(S(=O)(=O)Nc3ccccc3C(=O)O)cc2[N+](=O)[O-])c1O, the activation was 4.5% (inactive).
With CN(CCc1ccccc1)C(=O)c1cccc(NC(=O)Cc2cccc(NC(=O)C3CCCN(C(=O)CCc4ccccc4)C3)c2)c1 (centres undefined) the activation was -78.5% (inactive).
For CC1=CC(C)(C)Nc2ccc(OC(=O)C(Cc3ccccc3)N3C(=O)C4CCCCC4C3=O)cc21 (centres undefined), the activation was 62.9% (active).
With O=C1C2C3C=CC(C3)C2C(=O)N1c1ncc([N+](=O)[O-])s1 (centres undefined) the activation was 8.82% (inactive).
With C#CCOCCOCCOCCNc1nc(N2CCOCC2)nc(N2CCN(C(=O)[C@H](Cc3ccc(O)cc3)n3cc(CCO)nn3)CC2)n1 the activation was 15.4% (inactive).
With Cc1nc(N)nc(Cl)c1CCC1OCCO1 the activation was 19.5% (inactive).
In the case of O=C1CC(c2ccccc2)C(=O)N2C(=O)CC(c3ccccc3)C(=O)N12 (centres undefined), the activation is reported as 16.5% (inactive).
In the case of CN1C(c2ccc(F)cc2)=CS/C1=C(/C#N)c1nnc2n1-c1ccccc1SC2, the activation is reported as -32.2% (inactive).
For COc1cc(/C=C/c2ccc(/C=C/c3cc(OC)c(OC)c(OC)c3)cc2)cc(OC)c1OC, the activation was -51.2% (inactive).
For COc1cc(C(=O)CCc2ccc3c(c2)OCO3)cc(OC)c1OC, the activation was -43.2% (inactive).
With Cc1ccc2c(c1)NC(=O)[C@@]1(C)[C@@H](c3ccccc3)[C@H]3COc4ccc(Cl)cc4[C@@H]3N1C2=O the activation was 138% (active).
For O=C(CC(=O)c1cccnc1)c1ccccc1, the activation was -1.21% (inactive).
With COc1cc2c(cc1CNC[C@H]1O[C@@H](n3cnc(C(N)=O)n3)[C@H](O)[C@@H]1O)OCO2 the activation was 13.6% (inactive).
In the case of Cc1cc([N+](=O)[O-])c(=O)[nH]c1C, the activation is reported as 9.21% (inactive).
With CCCCN1CC(COc2ccccc2)Oc2cccc(F)c2S1(=O)=O (centres undefined) the activation was -3.91% (inactive).
In the case of Cc1ccc(OCCNC(=O)c2cccc(S(=O)(=O)N3CCN(Cc4ccccc4)CC3)c2)cc1, the activation is reported as -20.6% (inactive).
For C=CCN1C=C(C(=O)c2ccccc2)C(=O)CC1, the activation was 19.3% (inactive).
For CC(C)c1ccc(C=NNc2ccc([N+](=O)[O-])cn2)cc1, the activation was 2.92% (inactive).
In the case of O=C(COC(=O)c1ccc(O)cc1O)NC(=O)c1ccccc1, the activation is reported as 38.7% (inactive).
With O=C1OCC2=C1C(c1ccc(Cl)cc1)c1cc3c(cc1O2)OCO3 (centres undefined) the activation was -14% (inactive).
For COc1ccccc1N(CC(=O)Nc1c(C)n(C)n(-c2ccccc2)c1=O)S(=O)(=O)c1ccccc1, the activation was 12% (inactive).
In the case of c1ccc2[nH]c(NCCN3CCOCC3)nc2c1, the activation is reported as 62.8% (active).
For COc1cccc(CNC(=O)CN(C)S(=O)(=O)c2ccc3c(c2)c(=O)n(C)c(=O)n3C)c1, the activation was -3.22% (inactive).
With COc1ccc(C(CNC(=O)c2cccc(S(=O)(=O)Nc3ccc(Br)cc3)c2)N(C)C)cc1 (centres undefined) the activation was 24.3% (inactive).
With O=C1C(Cl)=C(Oc2ccccc2)C(=O)c2ccccc21 the activation was -13.1% (inactive).
With COc1cc2c(cc1OC)C1C(=O)c3cc(OS(C)(=O)=O)c(OC)cc3C1N(C)C2=O (centres undefined) the activation was 1.01% (inactive).
With CCc1c(Nc2ccccc2Cl)nc(N)[nH]c1=O the activation was 15.3% (inactive).
With O=C(NCC(O)c1ccc([N+](=O)[O-])cc1)C1CCCCC1 (centres undefined) the activation was 2.53% (inactive).
For COc1ccc(C(C(=O)NC2CCCCC2)N(C(=O)CCl)c2ccccc2Cl)cc1 (centres undefined), the activation was 88.3% (active).
With COc1cc(O)c2c(=O)c3c(O)c(O)ccc3oc2c1OC the activation was -10.1% (inactive).
In the case of CCCCNCCS(=O)(=O)NCc1ccccc1, the activation is reported as 2.76% (inactive).
With COc1ccc(S(=O)(=O)N2CCC(C(=O)N3CCc4ccccc4C3)CC2)cc1OC the activation was 4.32% (inactive).
In the case of COc1cc(NC(=S)NCc2ccc(S(N)(=O)=O)cc2)cc(OC)c1, the activation is reported as 1.73% (inactive).
With COc1ccc(-c2sc3ccccc3c2-c2ccc(OCCN3CCOCC3)cc2)cc1 the activation was -39.3% (inactive).
In the case of COc1ccc(CC(=O)NC(C)c2ccc(Cl)c(Cl)c2)cc1S(=O)(=O)N1CCOCC1 (centres undefined), the activation is reported as -4.63% (inactive).
In the case of COc1ccccc1N1CCN(C(=O)c2ccc(NC3=NC4CS(=O)(=O)CC4S3)cc2)CC1 (centres undefined), the activation is reported as 14.4% (inactive).
In the case of CC(C)C(c1nnnn1CCc1ccccc1)N1CCN(C(=O)c2ccco2)CC1 (centres undefined), the activation is reported as 424% (active).
For O=C(NN=Cc1ccccc1O)NN=Cc1ccccc1O, the activation was -79.8% (inactive).
In the case of O=C1/C(=C\c2ccc([N+](=O)[O-])cc2)CS(=O)(=O)C/C1=C/c1ccc([N+](=O)[O-])cc1, the activation is reported as -17.7% (inactive).
In the case of Oc1cccc(CCc2ccccn2)c1, the activation is reported as 0.288% (inactive).
With CC(C)Cc1nnc(N)s1 the activation was 10.1% (inactive).
With O=[N+]([O-])c1ccc(COc2ccccc2CN2CCOCC2)cc1 the activation was 19.3% (inactive).
For CC(NC(=O)c1ccccc1)C(=O)Nc1ccccc1 (centres undefined), the activation was -16.6% (inactive).
For Cc1sc(NC(=O)C2=COCCO2)c(C#N)c1C, the activation was 172% (active).
In the case of Cc1ccc2c(O)c(Cc3ccccc3)c(=O)[nH]c2n1, the activation is reported as -7.66% (inactive).
For CC(=O)OCC(=O)C1(O)CCC2C3CC(C)C4=CC(=O)CCC4(C)C3C(O)CC21C (centres undefined), the activation was -0.166% (inactive).
With CCCN(CCC)S(=O)(=O)c1cc2c(cc1Br)CCN2C(=O)CC the activation was -7.1% (inactive).
In the case of c1ccc(C(=NNc2nc3ccccc3s2)c2ccccn2)cc1, the activation is reported as -40.5% (inactive).
For COC[C@@H]1NS(=O)(=O)c2ccc(Br)cc2O[C@H]1c1ccccc1, the activation was -5.43% (inactive).
With C1=C(N2CCOCC2)/C(=C/c2nc3ccccc3[nH]2)CC1 the activation was 6.52% (inactive).
For O=[N+]([O-])c1ccc(N2CCOCC2)cc1, the activation was -9.57% (inactive).
With CC1CN(Cc2ccco2)C(=S)N(c2ccccc2)C1=O (centres undefined) the activation was 33.1% (inactive).
In the case of FC(F)(F)c1ccc(-c2cccc3c2C2CC3CCN2Cc2ccccc2)cc1 (centres undefined), the activation is reported as 20.1% (inactive).
In the case of COc1ccc2sc(-c3ccccc3OC)c(-c3ccc(OCCN4CCCC4)cc3)c2c1, the activation is reported as 88% (active).
For O=C1OC(Cc2ccccc2)C(c2ccccc2)C1=O (centres undefined), the activation was 5.71% (inactive).
For COc1ccc(C(CNC(=O)c2cc(S(=O)(=O)Nc3cccc(C)c3)ccc2C)N2CCCC2)cc1 (centres undefined), the activation was 21% (inactive).
With Cc1cc([N+](=O)[O-])ccc1NS(=O)(=O)c1ccccc1 the activation was 11.2% (inactive).
In the case of C=CC(=O)Nc1ccc(Nc2ccnc(Nc3ccc(N4CCN(C)CC4)cc3)n2)cc1, the activation is reported as -5.16% (inactive).
In the case of O=C(NNS(=O)(=O)c1ccc(F)cc1)c1ccc([N+](=O)[O-])cc1Cl, the activation is reported as 4.85% (inactive).
With COc1ccc(CNC(=O)CN2C(=O)c3ccccc3S2(=O)=O)cc1 the activation was 16.4% (inactive).
For O=C(NNS(=O)(=O)c1ccc([N+](=O)[O-])cc1)C1CCCCC1, the activation was 62.5% (active).
For Nc1cc(=O)n(Cc2ccccc2)c(=O)n1Cc1ccccc1, the activation was -0.22% (inactive).
In the case of C=CCOC(=O)N1CCC2CC1c1cc(-c3ccc(OC)cc3)ccc12 (centres undefined), the activation is reported as 4.14% (inactive).
With COC(=O)CC(CC(=O)OC)n1cccc1 the activation was 7.62% (inactive).
